Compound activity from PubChem.
SENP8 block-1: inhibitors of human SENP8 protease; Q96LD8; recombinant SENP8, Nedd8 substrate fluorescence; inhibition, % at 20 µM; 0.64% of 360,000 active; AID 602440; in the data active means inhibition mostly above about 40%, no sharp cut-off; inactive means mostly below about 27%
SENP7 block: SENP7 protease inhibition | inhibition, % at 5 µM | Q9BQF6 | recombinant SENP7, Z-RLRGG-aminoluciferin luminescence, 40 min | 1.5% of 330,000 active | AID 434973;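 active means inhibition above about 50% at the single test dose, limit read from the data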;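 further: plate controls were DMSO with enzyme for no effect and no enzyme buffer wells for full effect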
SENP1 FRET inh: SENP1 (human) catalytic domain inhibition. recombinant SENP1 catalytic domain, CyPet-SUMO1-YPet FRET cleavage. inhibition, % at 10 µM. 0.21% of 360,000 active;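 active means inhibition at least 30% at 10 µM, raw YFP signal under a set limit, fluorescence ratio 0.5 to 1.5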;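 further: 0% = enzyme with DMSO and 100% = no enzyme wells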
Target sequence (Q9P0U3 419-644 limits assumed): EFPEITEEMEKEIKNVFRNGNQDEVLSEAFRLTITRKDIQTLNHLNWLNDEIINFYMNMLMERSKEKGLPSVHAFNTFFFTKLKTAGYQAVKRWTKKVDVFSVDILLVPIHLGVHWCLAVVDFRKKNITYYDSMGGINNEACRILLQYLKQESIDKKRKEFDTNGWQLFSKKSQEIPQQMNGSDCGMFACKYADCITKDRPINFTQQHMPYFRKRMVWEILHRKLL
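Test system: hSENP1 catalytic domain, recombinant; Amount: 20 pM final SENP1 enzyme; Medium: Tris pH 8 buffer plus EDTA, NaCl, BME, BSA, NP40, catalase; Schedule: 50 min enzyme reaction, room temperature, light-protected; Technique: FRET fluorescence in CFP and YFP emission channels; Controls: no-enzyme wells low, DMSO-plus-enzyme wells high control.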
SENP8 block-2: SENP8 protease inhibition. purified SENP8, Z-RLRGG-aminoluciferin cleavage, luminescence. inhibition, % at 10 µM. 1.2% of 330,000 active. AID 2540; in the data active means inhibition above about 50%
SENP6 inh: SENP6 protease inhibition. Q9GZR1. Recombinant SENP6 catalytic domain, aminoluciferin luminescence. inhibition, % at 10 µM. 1.8% of 330,000 active;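 active means inhibition above about 50% at the single tested dose, limit read from the data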;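 further: plate controls were DMSO wells with enzyme for no effect and DMSO wells lacking enzyme for full effect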
SENP8 conf: human SENP8 inhibition, confirmed; shares compounds with SENP7 block; Recombinant SENP8, Z-RLRGG-aminoluciferin luminescence, 60 min; inhibition, % at 12.5 µM; 40% of 6,200 active; AID 488912;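 active means mean inhibition across replicates above about 50%, limit read from the data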
SENP6 confirm: confirmation of human SENP6 protease inhibitors; AID 488915; shares compounds with SENP7 block; 58% of 6,200 active; inhibition, % at 12.5 µM; recombinant SENP6, Z-RLRGG-aminoluciferin luminescence
SENP7 conf: human SENP7 inhibition, confirmed | shares compounds with SENP7 block | recombinant SENP7, Z-RLRGG-aminoluciferin luminescence, 40 min | inhibition, % at 12.5 µM | 69% of 6,200 active
Casp3 SENP sel: selectivity test for SENP inhibitors: human caspase-3 inhibition. shares compounds with SENP7 block. purified caspase-3, Z-DEVD-aminoluciferin luminescence, 60 min. inhibition, % at 12.5 µM. 60% of 6,200 active;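 active means mean inhibition above about 50%, limit read from the data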;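 further: plate controls were enzyme with DMSO for no effect and wells without caspase-3 for full effect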
Target sequence (P42574 28-227 limits assumed): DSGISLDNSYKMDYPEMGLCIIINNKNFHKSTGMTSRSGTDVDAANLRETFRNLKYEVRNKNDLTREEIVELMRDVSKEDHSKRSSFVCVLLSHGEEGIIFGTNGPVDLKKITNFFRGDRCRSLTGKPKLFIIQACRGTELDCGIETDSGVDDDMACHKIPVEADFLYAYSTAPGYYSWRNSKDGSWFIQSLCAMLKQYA
SENP luc ctr: interferes with luciferase luminescence in SENP counter-screen. shares compounds with SENP7 block. Pre-incubated SENP8/Z-RLRGG-aminoluciferin, luciferase luminescence interference. inhibition, % at 12.5 µM. 39% of 6,200 active;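 active means mean inhibition above about 50% when retested at one dose, limit read from the data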;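 further: plate controls were DMSO wells with completed reaction for no effect and substrate without enzyme for full effect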
Numbers without * were called inactive; . = no result shown. A selection: hits, their analogues and other compounds. The true share with any hit is near 2.5%.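 How the source made its calls, unless noted: active means mean inhibition above about 50% in the one-dose retest (limit read from the data); inactive means the rest.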

SMILES | SENP8 block-1 | SENP7 block | SENP1 FRET inh | SENP8 block-2 | SENP6 inh | SENP8 conf | SENP6 confirm | SENP7 conf | Casp3 SENP sel | SENP luc ctr
COC(=O)Cc1ccc(NC(=O)c2ccc(Br)o2)cc1 | 11.1 | 32.3 | 1.2 | 26.2 | 51.2* | 37.2 | 30.8 | 67.5* | 70.5* | 49.3
COC(=O)c1c[nH]n2c(=O)c(Cl)c(C)nc12 | -12.8 | 53.6* | -2.2 | 34.5 | 64.0* | 65.5* | 57.1* | 85.5* | 88.0* | 66.1*
Oc1ccc(C[C@H]2CNC(=S)N2C[C@H]2CCCN2C[C@H](Cc2ccccc2)N2C[C@H](Cc3ccc(O)cc3)N(CCc3ccccc3)C2=S)cc1 | 9.1 | . | 1.1 | . | . | . | . | . | . | .
Cc1ccc(Nc2nnc(SCC(=O)NCCN3C(=O)CSC3=O)s2)cc1C | 8.3 | 53.0* | 1.0 | 46.5 | 24.7 | 51.2* | 46.0 | 77.8* | 63.5* | 55.2*
Cc1nc2ccccc2c(=O)n1/N=C/c1ccc([N+](=O)[O-])o1 | . | 7.0 | . | 1.1 | 6.5 | . | . | . | . | .
COc1ccc(N=Nc2ccc(CO)cc2)cc1 | 29.1 | 65.8* | 2.3 | 40.0 | 50.6* | 61.1* | 58.4* | 83.4* | 59.6* | 47.0
NNc1nc2sc3c(c2c(=O)n1Cc1ccccc1)CCC3 | 6.0 | 3.4 | -22.0 | -1.1 | 12.5 | . | . | . | . | .
Cc1occc1C(=O)N/N=C/c1ccccc1[N+](=O)[O-] | 8.5 | 73.0* | 1.5 | 36.9 | 55.5* | 46.8 | 47.1 | 85.0* | 83.6* | 31.8
Clc1ccccc1Nc1nc(-c2ccncc2)nc2ccccc12 | -58.8 | 1.0 | 0.1 | -10.3 | -15.1 | . | . | . | . | .
N#CC(C(O)c1ccccc1)N1CCOCC1 (centres undefined) | 16.9 | . | 1.1 | . | . | . | . | . | . | .
CC1CCCCC1NC(=O)c1cc(S(=O)(=O)N2CCOCC2)ccc1Cl (centres undefined) | 8.4 | 5.6 | 2.0 | 0.6 | -6.0 | . | . | . | . | .
O=C(/C=C/c1cccs1)Nc1sc2c(c1C(=O)O)CCCC2 | 20.4 | 8.1 | 10.7 | 55.4* | 73.7* | 27.2 | 65.8* | 80.6* | 58.1* | 70.8*
O=C(Nc1ccccc1Cl)c1cc2ccccc2o/c1=N\O | 13.5 | 81.1* | -0.3 | 14.5 | 55.7* | 1.0 | 6.5 | 81.3* | 55.8* | 32.4
COc1ncnc2sc(-c3ccccc3)cc12 | 2.8 | 98.6* | -2.7 | 96.8* | 93.2* | 96.0* | 95.3* | 99.9* | 95.1* | 91.6*
O=C(Nc1nnc(-c2ccccc2F)s1)c1cccnc1 | -137.1 | 36.2 | 0.8 | 30.0 | -6.6 | . | . | . | . | .
N#Cc1c(N2CCCC2)nsc1-c1ccccc1 | -24.1 | 20.1 | -9.8 | 41.8 | 60.3* | 29.8 | 33.9 | 25.4 | 44.5 | 51.9*
O=C(c1ccc([N+](=O)[O-])s1)N1CCN(c2ccc(C(F)(F)F)cn2)CC1 | 24.6 | 9.6 | 0.4 | 3.3 | -27.4 | . | . | . | . | .
COCCCNC(=O)COc1ccc(S(=O)(=O)NCc2ccccc2)cc1Cl | 11.7 | -3.5 | 1.4 | -8.8 | -25.0 | . | . | . | . | .
O=C(CNc1cccc2ccccc12)N/N=C/c1ccc([N+](=O)[O-])o1 | -98.7 | 39.2 | -3.3 | 8.8 | 80.4* | 21.5 | 40.1 | 11.5 | 0.4 | -1.1
COc1cc2nn(-c3ccccc3N)nc2cc1OC | -494.5 | . | -86.6 | . | . | . | . | . | . | .
